Test results taken from ChEMBL document CHEMBL4513216, “Probing the Open Global Health Chemical Diversity Library for Multistage-Active Starting Points for Next-Generation Antimalarials” (ACS Infect Dis, 2020).

Test: Toxicity liver stage against HepG2, at 10uM
Assay type: cell-based
Set-up: test concentration 10 uM, cell line HepG2-A16-CD81EGFP
Settings: human, HepG2-A16-CD81EGFP cells; read-out: INHIBITION
Method in brief: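 Uninfected HepG2-A16-CD81EGFP cells, 3 × 10^3 per well, 1536-well, plated on prespotted compound at 10 μM final, parasite-free screening media added to match infected plates; puromycin 10 μM positive, DMSO 0.5% negative; run in parallel with 48 h PbLuc assay at 37 °C, 5% CO2; viability by CellTiter-Glo luminescence, normalized to controls.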

SMILES	cytotoxicity at 10 µM
Cc1ccc(C(=O)N2CCO[C@H]3[C@H](OCc4ccccn4)CC[C@@H]32)o1	-148%
Cc1nc(Nc2cnccn2)cc(C2CCCN2C2CCOCC2)n1 (configuration not stated)	-17.3%
O=C(COc1ccccc1)N1CCC[C@]2(C[C@@H](OCC3CC3)CO2)C1	-1.69%
CCC[C@@H]1CN(C(=O)c2ccccc2C(C)=O)C[C@H]1N(C)C	-0.254%
O=C1NC2(CCN(C(=O)Cc3ccsc3)CC2)CC1c1ccncc1 (configuration not stated)	5.06%
COc1cccc2c1N(CC(=O)Nc1ccc(Br)cn1)CCC2	36.5%
CN(C)C(=O)N[C@@H]1CN(S(C)(=O)=O)[C@@H]2CCCO[C@@H]21	2.62%
Cc1cccc(N2CCN(c3ccn4c(=O)[nH]nc4n3)CC2)c1C	36%
CCCS(=O)(=O)N1CCC(NC(=O)c2cc3ccccc3s2)CC1	4.69%
CC(C)c1cc(C(=O)O)nc2[nH]c(=O)[nH]c(=O)c12	-3.25%
CCN(Cc1ccc(C#N)cc1F)C(=O)CN(C)CC(N)=O	7.52%
C1=C(CNC2CCc3ncnn3C2)COc2ccccc21 (configuration not stated)	-2.28%
CCc1cnc(CN(C)C2CCN(CCNS(=O)(=O)CC)C2)o1 (configuration not stated)	8.94%
CN(C)Cc1nnc2n1CCCN(C(=O)c1c[nH]cn1)C2	3.77%
CCc1nc(CN2CCCN(C(=O)c3cc(C)on3)CC2)cs1	-7.81%
CCCN(Cc1cnc2ccccc2n1)Cc1ccccc1OC	-40.1%
Cc1cnn(CC2CCCN2C(=O)CCCc2nc(C)no2)c1 (configuration not stated)	2.86%
CCc1cn[nH]c1C1CCCN(C(=O)c2ncoc2C(C)C)C1 (configuration not stated)	1.86%
c1ccc(-n2cc(CNC3CCc4ncnn4C3)cn2)cc1 (configuration not stated)	-26.6%
O=C(CC1CC1)N1CCn2cc(Cn3cncn3)nc2C1	-8.87%
C[C@@H]1CN(Cc2ccsc2)C[C@]12CCN(Cc1cccnc1)C2=O	7.62%
CC(C)CC(C)N(C)Cc1nnc(-c2ccco2)o1 (configuration not stated)	6.07%
Nc1cc(-c2cccc3c2CCNC3)ncn1	-8.27%

SMILES	cytotoxicity at 10 µM
Cc1nc2ccccc2c(=O)n1CCC(=O)N1CCCC1	-10%
Cc1c[nH]c(CN2CCCn3nc(CNS(C)(=O)=O)cc3C2)n1	1.79%
CCc1ccc(CN2CCN(C(=O)C(C)C)[C@@H]3CS(=O)(=O)C[C@@H]32)cc1	2.11%
COCCC(=O)N1CCCC1c1csc(Nc2ncccn2)n1 (configuration not stated)	-4.33%
COc1ccc(C2=Nn3c(CN)nnc3-c3ccccc3C2)cc1	8.55%
CCc1ncc2c(n1)CN(c1cc(NC3CC3)nc(N)n1)C2	5.75%
CCc1cc(NCc2ccc(-n3cncn3)c(C)c2)n(C)n1	-52.6%
CCCOCCn1ncc(N2CCc3ccccc3C2)cc1=O	2.63%
O=C1COC2(CCN(Cc3nccs3)CC2)CN1c1ccccc1	-114%
CC(C)CC(NS(C)(=O)=O)C(=O)N(C)Cc1nnc2n1CCC2 (configuration not stated)	-4.22%
c1cnn(CC2CCCN2c2ncnc3c2CCC3)c1 (configuration not stated)	41.2%
O=C(NCCc1ccsc1)c1ccoc1	-3.3%
Cn1cc(C2CCCN2C(=O)CCn2ccc3ccccc32)cn1 (configuration not stated)	8.84%
O=C(Nc1nncs1)c1ccc(-n2cnnn2)cc1	5.25%
CC1CCN(c2nc(O)cc(C3CC(=O)N(C4CCCCC4)C3)n2)CC1 (configuration not stated)	3.81%
c1cc(-c2cn[nH]c2)ccc1CN1CCNCC1	0.866%
COc1cnc(N2CCCC(c3ncc[nH]3)C2)nc1 (configuration not stated)	-0.268%
Cc1cnn(C2CCCN(C(=O)c3ccc4c(c3)CCC4)C2)c1 (configuration not stated)	-4.81%
CC(C(=O)N1CCOCC1)n1cc(Br)cn1 (configuration not stated)	14.1%
CC(C)[C@@H]1CN(Cc2cnc3c(S(C)(=O)=O)cnn3c2)C[C@H]1N(C)C	-3.5%
O=C(Cc1ccccc1)NCc1ncc(-c2ccccc2C(=O)O)cn1	-1.89%
COc1ccc(C(C)NCc2ccc(OC)c(OC)c2OC)cc1F (configuration not stated)	55.9%
Cn1c2ccc(F)cc2c2ncn(CCN3CCOCC3)c(=O)c21	18.2%

SMILES	cytotoxicity at 10 µM
CC(c1ccon1)N(C)C(=O)C1CCN(C(=O)C2CC2)CC1 (configuration not stated)	-2.71%
O=C(c1ccco1)N1CCC2(CC1)C(=O)NCCN2CC1CC1	4.3%
Cc1nc(CN2CCCn3cnc(COC(C)C)c3C2)cs1	-73.4%
Cc1nc2c(c(=O)n1C)CCN(Cc1cc3ccccc3[nH]1)CC2	-8.42%
CCN(c1ccc(C(=O)N2CCCCCC2)cc1)S(=O)(=O)CC	-2.25%
CNC(=O)C1Cn2ccnc2C2(CCN(C(=O)CC3CCCC3)CC2)O1 (configuration not stated)	-145%
Cc1cccc(C)c1OCC(=O)Nc1cccn(C)c1=O	4.08%
O=C(NCCCn1ccnc1)N1CCCC1c1ccncc1 (configuration not stated)	25.4%
CCc1nc(C)c([C@H]2CN(C)C[C@@H]2C(=O)NCCc2cnccn2)[nH]1	-9.52%
Cc1nc2c(N3CCN(CCO)CC3)nc(N)nc2n1C	-10.8%
OCC1(O)CCN(c2ncccc2C(F)(F)F)CC1	-13.6%
CO[C@H]1CN(Cc2nc3ccccc3n2C)C[C@@]12CCCO2	4.32%
O=C(NC1CC1)N1CCn2c(Cn3cccn3)cnc2C1	-72.8%
CN1CCO[C@H]2CN(C(=O)c3ccoc3)C[C@H]21	-80.6%
Cc1csc(C(C)(C)NCc2ncc(-c3ccccc3)o2)n1	7.95%
Cc1nn(C)cc1C(C)Nc1ncc(C(N)=O)cc1Cl (configuration not stated)	3.68%
CCOC(=O)CN1CCC2(CC1)CC(NC(=O)c1ccccn1)CO2 (configuration not stated)	2.17%
Cc1ccc(C(CNCc2cnn(C(C)C)c2)N2CCOCC2)s1 (configuration not stated)	-21.3%
Cc1nc(C)n(CC2CCCCN2CCCS(N)(=O)=O)n1 (configuration not stated)	-3.73%
CC(C(=O)N(Cc1ccc(F)cc1)CC(F)(F)F)S(C)(=O)=O (configuration not stated)	14.7%
COCC[C@]1(O)CCN(S(=O)(=O)c2ccc(C)cc2OC)C[C@H]1C	11.4%
CS(=O)(=O)N1CCC2(CC1)CN(CC1CC1)CC21CCNC1=O (configuration not stated)	1.26%
CCCC(C)NCc1cnc(-c2cccc(C)c2)nc1 (configuration not stated)	-11.7%

SMILES	cytotoxicity at 10 µM
CC(NC(=O)Nc1ccc(F)c(F)c1)c1nc[nH]n1 (configuration not stated)	0.185%
CCN1CCN(C(=O)c2cc(C(=O)OC)nn2-c2ccccc2)CC1	-13.4%
CC(=O)N1C[C@H](c2cc(O)nc(C)n2)[C@@H](c2ccccc2F)C1	1.65%
Cc1cccnc1CNc1ccc(C(=O)N2CCc3ccccc32)cn1	-0.608%
CCOc1cc(C)nc(N2CCN(C(=O)c3cn[nH]c3CC)CC2)n1	-2%
O=C1CCCc2cc(S(=O)(=O)NCc3ccccn3)ccc2N1	2.41%
Fc1ccc(C2(CNC3=NCCN3)CCCC2)cc1	12.9%
CCOc1cccc(CNc2ccccc2OC)c1O	0.142%
c1ccc(CC2(CNCc3ncc[nH]3)CCC2)cc1	0.458%
COc1ccc(Cl)cc1CN(C)C(=O)CN1C(=O)OC[C@@H]1C(C)C	-4.29%
CC(C)c1nnc(NC(=O)NCc2ccnc(N(C)C)c2)s1	7.29%
CC1(C)CC1(C(=O)N1CC(c2cccnc2)C1)c1ccccc1F (configuration not stated)	-10.7%
COc1cc(CNCc2ccnc(N3CCCCC3)c2)cc(OC)c1	28.9%
Cc1nn(C)c(N(C)C)c1CNCc1cccc(CN(C)C(C)C)c1	11.4%
Cc1ccc(CN(C)C(=O)CN2CCOC(Cn3cccn3)C2)o1 (configuration not stated)	-0.906%
Cc1n[nH]c(C2CN(C(=O)c3ccc4c(c3)CCCC4)CCO2)n1 (configuration not stated)	-10.8%
CCN1C(=O)CCC12CCN(S(=O)(=O)c1ccc(C#N)cc1)CC2	1.82%
O=C1CCCN1CCCN1CCCC1Cn1cccn1 (configuration not stated)	-1.82%
CC(CCc1ccccc1)NC(=O)CNCCCN(C)C (configuration not stated)	-3.83%
Cc1occc1C(=O)N1CCc2ncnc(-c3cnn(C)c3)c2CC1	-4.77%
Cn1c(-c2ccccc2Cl)nc2cc(C(=O)NC(CO)CO)cnc21	-10.8%
Cn1nc2c(cc1=O)CN(c1nc3ccccc3s1)CC2	2.89%
Clc1cncc(NCc2cccc(OCCN3CCOCC3)c2)n1	9.71%

SMILES	cytotoxicity at 10 µM
O=C1C(N2CCOC3(CCCC3)C2)CCN1C1CC1 (configuration not stated)	9.4%
CC1CCc2nc(NC(=O)CN(C)C(=O)c3ccco3)sc2C1 (configuration not stated)	-11.4%
CSc1sc(NC(=O)Cc2c(C)nc(C)[nH]c2=O)nc1C	-1.29%
COc1cccc(CSc2nnc(C)n2CC(N)=O)c1	3.59%
O=C(Nc1nccs1)NC1CCN(CC2CCCC2)CC1	-8.07%
COc1ccc(-c2n[nH]cc2CN(C)Cc2ccoc2)c(F)c1	-0.174%
N#Cc1ccccc1OCCN1CCCC1Cn1cccn1 (configuration not stated)	-9.14%
O=C(Cn1cccnc1=O)NCc1cccnc1OCC(F)(F)F	-11.9%
CN1CCN(Cc2ccccc2CNC(=O)c2cc(Br)ccc2F)CC1	6.37%
COC(=O)c1ccoc1CN(C)Cc1ccccc1	3.3%
CNc1cc(C)nc(C2CN(Cc3ccc(Cl)cn3)CCO2)c1 (configuration not stated)	-26.2%
CCOc1ncccc1C(=O)NCC(O)c1ccc(F)c(F)c1 (configuration not stated)	9.45%
CC(NC(=O)Nc1ccncc1)c1ccc2c(c1)CC(=O)N2 (configuration not stated)	-5.76%
Cc1cccc(CN2CCC3(CCCN(C(=O)NC(C)C)C3)C2=O)n1 (configuration not stated)	7.51%
CC1CCCN(c2nccn3c(=O)[nH]nc23)C1 (configuration not stated)	12.1%
COc1ccc(S(=O)(=O)NC(=O)c2cscn2)cc1C	6.84%
O=C(N1CCCCC1)N1CCN(CC(O)c2ccc(F)cc2)CC1 (configuration not stated)	-8.85%
COc1ccccc1OCC(=O)NS(=O)(=O)c1ccc(C)s1	-12.7%
CCc1nnc2n1CCN(C(=O)Cc1nc(-c3ccco3)oc1C)C2	1.19%
CC[C@@H]1N(Cc2nccs2)CCC[C@]12CCC(=O)N2CCOC	2.49%
